According to ChEMBL document CHEMBL4828728, “Antiplasmodial 2-thiophenoxy-3-trichloromethyl quinoxalines target the apicoplast of Plasmodium falciparum” (Eur J Med Chem, 2021):
Activity calls are given as the source filed them. The calls are words filed in the database; no cut-off is given here.

Tests used:
[1] = test system: Plasmodium falciparum; test: Antiplasmodial activity against multidrug-resistant Plasmodium falciparum K1 infected in human erythrocytes assessed as reduction in parasite growth incubated for 72 hrs by SYBR green I fluorescence based assay; assay type: functional, organism-based; conditions: K1, Erythrocyte
[2] = Cytotoxicity against human HepG2 cells assessed as reduction in cell viability measured after 72 hrs by MTT assay; assay type: cell-based
Outline: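 HepG2 in MEM with 10% FBS, 5×10³ cells/well; 24 h attachment, then serial dilutions (DMSO <0.5% final) for 72 h at 37 °C, wells checked for precipitate. MTT 0.5 mg/mL for 2 h, formazan in DMSO, A570 with 630 nm reference. Viability versus untreated; doxorubicin positive control; CC50 from dose-response curve, triplicates, mean of three independent experiments.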

[3] = Selectivity index, ratio of CC50 for cytotoxicity against human HepG2 cells to EC50 for antiplasmodial activity against multidrug-resistant Plasmodium falciparum K1 infected in human erythrocytes; assay type: toxicity, cell-based; conditions: read-out: Ratio CC50/EC50
[4] = Aqueous solubility of the compound; assay type: physicochemical; conditions: buffer
[5] = Cytotoxicity against CHO cells assessed as reduction in cell viability measured after 24 hrs by MTT assay; assay type: cell-based, Cricetulus griseus; conditions: chinese hamster
Outline: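 CHO cells grown in RPMI with 10% FBS; 5×10³ cells/well, 24 h attachment, then compound dilutions (DMSO <0.5% final) for 24 h at 37 °C. Precipitate check, MTT 0.5 mg/mL 2 h, DMSO solubilization, A570/630. Percent viability against untreated; doxorubicin control; CC50 from dose-response, triplicates, mean of three independent experiments.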

[6] = Cytotoxicity against African green monkey Vero cells assessed as reduction in cell viability measured after 48 hrs by MTT assay; assay type: cell-based; conditions: chlorocebus sabaeus
Outline: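 Vero cells in MEM with 10% FBS; 5×10³ cells/well, 24 h attachment, then compound dilutions (DMSO <0.5% final) for 48 h at 37 °C. Precipitate check, MTT 0.5 mg/mL 2 h, DMSO solubilization, A570/630. Viability relative to untreated; doxorubicin control; CC50 from dose-response, triplicates, mean of three independent experiments.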

[7] = Genotoxicity in human HepG2 cells assessed as induction of DNA strand breaks at 5.6 uM measured after 2 to 72 hrs by alkali comet assay; assay type: cell-based; conditions: hepg2, 5.6 µM, time 2-72 hrs
Outline: (§1)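 HepG2 (passage 11-15, EMEM with 10% FBS) exposed to 5.6 or 28 μM for 2 h or 72 h; vehicle 0.5% DMSO; 1 mM MMS 2 h positive control. Alkaline comet: lysis pH 10 at 4 °C 1 h, unwinding 40 min at pH >13, electrophoresis 1 V/cm 20 min. DAPI staining, % tail DNA; median of 50 comets per duplicate gel, mean of three experiments ±SD.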

[8] = Genotoxicity in human HepG2 cells assessed as induction of DNA strand breaks at 28 uM measured after 2 to 72 hrs by alkali comet assay; assay type: cell-based; conditions: hepg2, 28 µM, time 2-72 hrs; outline: as §1
[9] = Genotoxicity in human HepG2 cells assessed as induction of alkali labile sites at 5.6 uM measured after 2 to 72 hrs by alkali comet assay; assay type: cell-based; conditions: hepg2, 5.6 µM, time 2-72 hrs; outline: as §1
[10] = Genotoxicity in human HepG2 cells assessed as induction of alkali labile sites at 28 uM measured after 2 to 72 hrs by alkali comet assay; assay type: cell-based; conditions: hepg2, 28 µM, time 2-72 hrs; outline: as §1
[11] = test system: Plasmodium falciparum; test: Inhibition of apicoplast biogenesis in Plasmodium falciparum 3D7 assessed as loss of apicoplast at 0.3 uM measured after 48 hrs by DAPI/TPT staining based epifluorescence microscopic analysis; assay type: functional, organism-based
Outline: (§2)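 Sorbitol-synchronized (5%) 3D7 blood-stage cultures expressing HA-tagged TPT, grown in RPMI-HEPES with 5% AlbuMAX II, 2% hematocrit, 1% O2/5% CO2, 37 °C; exposed 48 h to 0.3 μM or DMSO. Fixed in 4% PFA/0.0075% glutaraldehyde, Triton-permeabilized, stained with anti-HA plus Alexa 488 secondary and DAPI; imaged by epifluorescence with DIC.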

[12] = test system: Plasmodium falciparum; test: Antiplasmodial activity against Plasmodium falciparum 3D7 assessed as reduction in parasite development by measuring defect in parasite replication at 0.3 uM measured after 48 hrs by DAPI/TPT staining based epifluorescence microscopic analysis; assay type: functional, organism-based; outline: as §2
[13] = test system: Plasmodium falciparum; test: Antiplasmodial activity against Plasmodium falciparum 3D7 assessed as reduction in parasite development by measuring enriched culture in mid trophozite parasites at 0.3 uM measured after 48 hrs by DAPI/TPT staining based epifluorescence microscopic analysis; assay type: functional, organism-based; outline: as §2
[14] = test system: Plasmodium falciparum; test: Inhibition of apicoplast development in Plasmodium falciparum 3D7 assessed as reduction in parasite growth at 0.3 uM measured during 48 hrs of first cycle of parasite development by SYBR green I based fluorescence assay; assay type: functional, organism-based
Outline: (§3)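 3D7 cultures held at 0.3 μM or DMSO across three 48 h cycles, diluted 1/10 each cycle. At 48, 96 and 144 h, aliquots were lysed in SYBR Green I buffer (Tris pH 7.5, EDTA, saponin, Triton X-100) for 1 h at room temperature in the dark. Fluorescence read at 485/538 nm; growth expressed as treated/untreated ratio, n=3, SD.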

[15] = test system: Plasmodium falciparum; test: Inhibition of apicoplast development in Plasmodium falciparum 3D7 assessed as delayed death phenotype at 0.3 uM measured during 48 hrs of three cycles of parasite development by SYBR green I based fluorescence assay; assay type: functional, organism-based; outline: as §3
[16] = test system: Plasmodium falciparum; test: Antiplasmodial activity against Plasmodium falciparum NF135 sporozoites infected in human hepatocytes assessed as reduction in parasite size without affecting parasite number incubated for 3 hrs with daily replacement of fresh medium containing compound until day 6 post infection by fluorescence microscopic analysis; assay type: functional, organism-based; conditions: Hepatocyte, time 6.0 day
Outline: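 Cryopreserved primary human hepatocytes seeded at 80,000/well on collagen I in supplemented William's E, then infected with 30,000 NF135 sporozoites/well from A. stephensi salivary glands. Plates centrifuged 10 min, serial drug dilutions added at infection, washed at 3 h, drug medium renewed daily. Fixed day 6 in 4% PFA, EEFs stained with anti-HSP70 plus DAPI, counted by fluorescence microscopy or high-content imaging.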

[17] = test system: Plasmodium falciparum; test: (§4) Inhibition of apicoplast development in hepatic stage of Plasmodium falciparum NF135 infected in human hepatocytes assessed as condensation of apicoplast protein ACP signal incubated for 3 hrs with daily replacement of fresh medium containing compound until day 6 post infection by confocal microscopy; assay type: functional, organism-based; conditions: time 6.0 day
Outline: (§5)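 Primary human hepatocytes infected with NF135 sporozoites (30,000/well), drug present from infection, washed at 3 h and renewed daily until fixing at day 6 (4% PFA). Apicoplast stained with anti-ACP antibody, parasites with anti-HSP70, DNA with DAPI, imaged by confocal microscopy. 100 parasites scored as normal or partially/completely altered apicoplast, given as percentage distribution.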

[18] = test system: Plasmodium falciparum; test: as §4, with “proportion of schizonts with partial and complete alteration” for “condensation”, “apicoplast” for “apicoplast protein ACP”, “signal at 30 uM” for “signal”; assay type: functional; parameters: scale not given: the % may be the effect or the level left; conditions: time 6 day; outline: as §5
[19] = Toxicity in human hepatocytes assessed as reduction in nuclei number up to 30 uM by microscopic analysis; assay type: cell-based, Hepatocyte
Outline: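 Cryopreserved primary human hepatocytes, 80,000 per collagen-coated well in William's E medium, inoculated with 30,000 NF135 sporozoites/well and centrifuged. Serial drug dilutions added with sporozoites, renewed daily until 4% PFA fixation at day 6. Stained with anti-HSP70 and DAPI; hepatocyte nuclei counted across scanned microscopic fields, treated versus control.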

[20] = test system: Plasmodium falciparum; test: Inhibition of apicoplast biogenesis in Plasmodium falciparum 3D7 assessed as reduction in apicoplast development, elongation and branching at 0.3 uM measured after 48 hrs by DAPI/TPT staining based epifluorescence microscopic analysis; assay type: functional, organism-based; outline: as §2
[21] = Aqueous solubility of the compound assessed as precipitation of the compound at >1.9 uM; assay type: physicochemical; conditions: buffer
[22] = test system: Plasmodium falciparum; test: Antiplasmodial activity against Plasmodium falciparum 3D7; assay type: functional, organism-based
[23] = Genotoxicity in human HepG2 cells assessed as induction of DNA strand breaks at 1 mM measured after 2 hrs by alkali comet assay; conditions: hepg2, 1000 µM
[24] = Genotoxicity in human HepG2 cells assessed as induction of alkali labile sites at 1 mM measured after 2 hrs by alkali comet assay; conditions: hepg2, 1000 µM

Row | SMILES | EC50 [1] [nM] | CC50 at 72 h [2] [µM] | selectivity ratio [3] | solubility [4] | other results
1 | FC(F)(F)Oc1ccc(Sc2nc3ccccc3nc2C(Cl)(Cl)Cl)cc1 | 360 | 21 | 58.3 | Soluble | 
2 | ClC(Cl)(Cl)c1nc2ccccc2nc1Sc1ccccc1 | 320 | 56 | 175 | Soluble | CC50 at 24 h [5]: 58.5 µM; CC50 at 48 h [6]: 63.5 µM; Activity [7]: Non-Toxic; Activity [8]: Non-Toxic; Activity [9]: Non-Toxic; Activity [10]: Non-Toxic; inhibition [11]: Active; Activity [12]: Active; Activity [13]: Active; Activity [14]: Active; Activity [15]: Active; Activity [16]: Dose-Dependent Effect; inhibition [17]: Active; Activity [18]: 93%; Activity [19]: Non-Toxic; inhibition [20]: Active
3 | COc1ccc(Sc2nc3ccccc3nc2C(Cl)(Cl)Cl)cc1 | 650 | > 1.9 | > 3 |  | solubility [21]: Insoluble
4 | Fc1cccc(Sc2nc3ccccc3nc2C(Cl)(Cl)Cl)c1 | 310 | 35.9 | 116 | Soluble | 
5 | Clc1cccc(Sc2nc3ccccc3nc2C(Cl)(Cl)Cl)c1 | 410 | 38.3 | 93.4 | Soluble | 
6 | FC(F)(F)c1nc2ccccc2nc1Sc1ccccc1 | > 50000 | > 50 |  |  | 
7 | Clc1ccc(Sc2nc3ccccc3nc2C(Cl)(Cl)Cl)c(Cl)c1 | 900 | > 31.2 | > 34.7 | Soluble | 
8 | Cc1nc2ccccc2nc1Sc1ccccc1 | > 50000 | > 25 |  |  | Activity [15]: inactive
9 | Oc1cc(Cl)ccc1Oc1ccc(Cl)cc1Cl [TRICLOSAN] |  |  |  |  | EC50 [22]: 1550 nM
10 | Cc1ccc(Sc2nc3ccccc3nc2C(Cl)(Cl)Cl)cc1 | 1500 | 69.7 | 46.5 | Soluble | 
11 | C[C@H]1c2cccc(O)c2C(=O)C2=C(O)[C@]3(O)C(=O)C(C(N)=O)=C(O)[C@@H](N(C)C)[C@@H]3[C@@H](O)[C@@H]21 [DOXYCYCLINE] | 6000 |  | 3.3 |  | 
12 | Clc1cccc(Sc2nc3ccccc3nc2C(Cl)(Cl)Cl)c1Cl | 310 | 34.6 | 112 | Soluble | 
13 | Fc1ccccc1Sc1nc2ccccc2nc1C(Cl)(Cl)Cl | 320 | 40.5 | 127 | Soluble | 
14 | COc1ccccc1Sc1nc2ccccc2nc1C(Cl)(Cl)Cl | 740 | 42.6 | 56.8 | Soluble | 
15 | FC(F)(F)c1ccc(Sc2nc3ccccc3nc2C(Cl)(Cl)Cl)cc1 | 500 | 29.9 | 59.8 | Soluble | 
16 | Fc1ccc(Sc2nc3ccccc3nc2C(Cl)(Cl)Cl)cc1 | 360 | 30.8 | 85.6 | Soluble | 
17 | O=C1C(O)=C([C@H]2CC[C@H](c3ccc(Cl)cc3)CC2)C(=O)c2ccccc21 [ATOVAQUONE] | 1 | > 15.6 |  |  | 
18 | Clc1ccccc1Sc1nc2ccccc2nc1C(Cl)(Cl)Cl | 500 | 36.9 | 73.8 | Soluble | 
19 | ClC(Cl)(Cl)c1nc2ccccc2nc1Sc1ccc(Br)cc1 | 460 | 42.2 | 93 | Soluble | 
20 | c1ccc(Sc2cnc3ccccc3n2)cc1 | > 50000 | > 50 |  |  | 
21 | COS(C)(=O)=O [METHANESULFONIC ACID METHYL ESTER] |  |  |  |  | Activity [23]: Toxic; Activity [24]: Toxic
22 | Clc1ccc(Sc2nc3ccccc3nc2C(Cl)(Cl)Cl)cc1 | 500 |  | 77.2 |  | 
23 | COc1ccc(Cl)c(Sc2nc3ccccc3nc2C(Cl)(Cl)Cl)c1 | 460 | 58.4 | 127 | Soluble | 
24 | O=[N+]([O-])c1ccc(Sc2nc3ccccc3nc2C(Cl)(Cl)Cl)cc1 | 250 | 19.9 | 79.6 | Soluble | 
25 | CCN(CC)CCCC(C)Nc1ccnc2cc(Cl)ccc12 (configuration not stated) [CHLOROQUINE] | 800 |  |  |  | 
